Blank lines part the entries; values can stand above or below the molecule they belong to.
Key:
[1] = target: T1, P2Y purinoceptor 1 (Meleagris gallopavo, UniProt P49652); assay: Antagonist activity at turkey P2Y1 receptor expressed in human 1321N1 cells assessed as inhibition of 2-MeS-ADP-induced increase in intracellular calcium concentration by dual-excitation spectrofluorimetric analysis; assay type: functional, cell-based
Procedure, shortened: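 Fura-2-loaded suspensions of stably transfected 1321N1 cells were assayed at 37 °C in HEPES-buffered saline pH 7.4 with 1 mM Ca2+ and Mg2+. […] [Ca2+]i was read by dual-excitation spectrofluorometry.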

[2] = Dissociation constant, pKa of the compound; assay type: physicochemical
[3] = tested on: alkaline phosphatase; assay: Stability assessed as drug remaining after 12 mins by HPLC-MS analysis in presence of calf intestine alkaline phosphatase; assay type: ADME; conditions: cattle, read-out: Stability
[4] = Chemical stability assessed as hydrolysis half life at pH 1.4 by 31P NMR analysis; assay type: physicochemical; conditions: buffer
[5] = Chemical stability at physiological pH at 37 deg C assessed as hydrolysis half life by 31P NMR analysis; assay type: physicochemical
[6] = Stability after 100 mins by HPLC-MS analysis in presence of calf intestine alkaline phosphatase; assay type: ADME; conditions: cattle, isolated protein
[7] = target: P2Y purinoceptor 1 (Rattus norvegicus, UniProt P49651); assay: Agonist activity at rat pancreas P2Y1 receptor assessed as enhancement of insulin secretion; assay type: functional
[8] = target: P2Y purinoceptor 6 (Rattus norvegicus, UniProt Q63371); assay: Agonist activity at rat P2Y6 receptor expressed in human 1321N1 cells assessed as increase in intracellular calcium concentration by dual-excitation spectrofluorimetric analysis; assay type: functional, cell-based
Procedure, shortened: (§1)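 1321N1 astrocytoma cells stably expressing the receptor (turkey P2Y1, human P2Y2, human P2Y4, rat P2Y6) were grown with G-418 selection. Fura-2-loaded cell suspensions were exposed at 37 °C in 10 mM HEPES-buffered saline pH 7.4 with 1 mM CaCl2 and 1 mM MgCl2. Peak [Ca2+]i rise was measured over a range of concentrations to derive EC50.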

[9] = tested on: Serum; assay: (§2) Metabolic stability in human serum assessed as hydrolysis half life at 40 mM measured for 6 days by HPLC; assay type: ADME, cell-free; conditions: 144 h, 40000 µM
[10] = target: P2Y purinoceptor 1 (Rattus norvegicus) (UniProt P49651); assay: Agonist activity at rat pancreas P2Y1 receptor assessed as enhancement of insulin secretion relative to basal level; assay type: functional
[11] = target: T2, Ectonucleoside triphosphate diphosphohydrolase 1 (Bos taurus) (UniProt O18956); assay: Activity of bovine spleen NTPDase 1 assessed as drug hydrolysis at 100 uM after 7 mins by malachite green colorimetric assay relative to ATP; assay type: tissue-based; parameters: scale not given: the % may be the effect or the level left
T2 sequence (whole entry): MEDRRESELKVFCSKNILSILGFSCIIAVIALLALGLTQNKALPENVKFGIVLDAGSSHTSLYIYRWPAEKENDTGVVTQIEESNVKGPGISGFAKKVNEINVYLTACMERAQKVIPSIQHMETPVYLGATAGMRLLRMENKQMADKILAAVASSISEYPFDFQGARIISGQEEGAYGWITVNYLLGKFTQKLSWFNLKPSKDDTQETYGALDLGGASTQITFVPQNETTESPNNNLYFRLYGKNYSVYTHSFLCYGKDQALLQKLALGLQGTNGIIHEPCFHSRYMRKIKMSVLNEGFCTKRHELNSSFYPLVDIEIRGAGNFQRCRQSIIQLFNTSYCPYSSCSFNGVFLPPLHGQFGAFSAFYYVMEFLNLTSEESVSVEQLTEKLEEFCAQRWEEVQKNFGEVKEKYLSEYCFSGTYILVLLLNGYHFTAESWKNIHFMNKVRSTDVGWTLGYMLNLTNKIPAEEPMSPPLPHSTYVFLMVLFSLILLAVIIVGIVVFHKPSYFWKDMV

[12] = Stability at 77 ug/ml after 30 mins by HPLC in presence of calf intestine alkaline phosphatase; assay type: ADME; conditions: cattle, isolated protein, 0.5 h
[13] = Chemical stability assessed as hydrolysis half life at 1.6 mg at pH 1.4 measured at 7 to 17 hrs interval for 5 days by HPLC-MS analysis; assay type: physicochemical
Procedure, shortened: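 1.6 mg in 0.2 M HCl/KCl buffer with pH brought to 1.4, held at 37 °C. Sampled at 7–17 h intervals for 5 days by HPLC-ESI-MS on C18 with TEAA/MeOH gradient. Peak area versus time was fit to pseudo-first-order decay for t1/2.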

[14] = target: T1, P2Y purinoceptor 1; assay: Agonist activity at turkey P2Y1 receptor expressed in human 1321N1 cells assessed as increase in intracellular calcium concentration by dual-excitation spectrofluorimetric analysis; assay type: functional, cell-based
[15] = as §2; assay type: ADME, cell-free
[16] = tested on: Serum; assay: Metabolic stability in human serum assessed as hydrolysis half life at 0.25 mM measured for 18 hrs by HPLC; assay type: ADME, cell-free; conditions: 250 µM
Procedure, shortened: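 Serum from healthy-donor whole blood (12 h at 4 °C, spun 1500 × g for 15 min, stored at −80 °C) was diluted 1:3 in RPMI-1640 and incubated with the nucleotide at 37 °C. Samples were acid-quenched (0.6 M HCl), spun, neutralised with 4 M KOH and freeze-dried. They were run on C18 HPLC with a KH2PO4 pH 4.5/acetonitrile gradient. t1/2 came from the change in peak integration over time.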

[17] = target: P2Y purinoceptor 2 (Homo sapiens, UniProt P41231); assay: Agonist activity at human P2Y2 receptor expressed in human 1321N1 cells assessed as increase in intracellular calcium concentration by dual-excitation spectrofluorimetric analysis; assay type: functional, cell-based; procedure, shortened: as §1
[18] = target: P2Y purinoceptor 4 (Homo sapiens, UniProt P51582); assay: Agonist activity at human P2Y4 receptor expressed in human 1321N1 cells assessed as increase in intracellular calcium concentration by dual-excitation spectrofluorimetric analysis; assay type: functional, cell-based; procedure, shortened: as §1
P2Y purinoceptor 4, sequence (P51582 whole entry): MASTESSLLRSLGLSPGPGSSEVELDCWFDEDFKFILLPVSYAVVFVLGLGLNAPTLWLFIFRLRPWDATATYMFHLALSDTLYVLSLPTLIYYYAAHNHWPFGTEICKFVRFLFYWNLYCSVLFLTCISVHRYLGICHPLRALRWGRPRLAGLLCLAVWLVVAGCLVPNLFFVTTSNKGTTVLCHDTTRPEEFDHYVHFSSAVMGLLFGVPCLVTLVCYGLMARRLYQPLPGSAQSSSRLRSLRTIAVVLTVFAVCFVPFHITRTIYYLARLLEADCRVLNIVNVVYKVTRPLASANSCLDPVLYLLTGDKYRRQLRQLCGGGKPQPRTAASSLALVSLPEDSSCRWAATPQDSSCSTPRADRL

T1 sequence (P49652 whole entry): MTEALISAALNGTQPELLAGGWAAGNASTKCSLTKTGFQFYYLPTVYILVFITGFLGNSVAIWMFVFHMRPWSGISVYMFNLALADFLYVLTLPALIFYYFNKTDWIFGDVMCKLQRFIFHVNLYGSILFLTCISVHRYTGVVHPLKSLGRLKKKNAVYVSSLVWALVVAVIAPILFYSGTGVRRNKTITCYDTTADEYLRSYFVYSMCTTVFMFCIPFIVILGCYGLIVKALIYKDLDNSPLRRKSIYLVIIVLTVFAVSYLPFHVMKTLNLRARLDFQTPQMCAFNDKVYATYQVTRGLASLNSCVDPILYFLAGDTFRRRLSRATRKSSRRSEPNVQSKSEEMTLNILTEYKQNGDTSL
P2Y purinoceptor 6, sequence (Q63371 whole entry): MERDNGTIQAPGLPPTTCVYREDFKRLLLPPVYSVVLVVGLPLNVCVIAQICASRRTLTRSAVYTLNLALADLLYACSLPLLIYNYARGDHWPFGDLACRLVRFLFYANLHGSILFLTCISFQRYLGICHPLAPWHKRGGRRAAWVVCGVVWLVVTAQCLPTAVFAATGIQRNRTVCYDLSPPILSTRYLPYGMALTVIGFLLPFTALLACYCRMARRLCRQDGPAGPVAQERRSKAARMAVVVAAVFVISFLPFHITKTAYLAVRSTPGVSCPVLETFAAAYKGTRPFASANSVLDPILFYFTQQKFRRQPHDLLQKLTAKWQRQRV
P2Y purinoceptor 2, sequence (P41231 whole entry): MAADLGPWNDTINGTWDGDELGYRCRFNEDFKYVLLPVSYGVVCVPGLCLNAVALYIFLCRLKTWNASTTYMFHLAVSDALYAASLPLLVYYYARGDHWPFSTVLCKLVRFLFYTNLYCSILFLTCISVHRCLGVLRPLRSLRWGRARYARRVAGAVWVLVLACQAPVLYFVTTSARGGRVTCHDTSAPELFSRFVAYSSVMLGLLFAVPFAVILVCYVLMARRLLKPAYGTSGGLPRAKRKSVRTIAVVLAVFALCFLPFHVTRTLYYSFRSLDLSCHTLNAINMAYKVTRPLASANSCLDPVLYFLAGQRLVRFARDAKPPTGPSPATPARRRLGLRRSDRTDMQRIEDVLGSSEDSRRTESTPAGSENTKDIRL
P2Y purinoceptor 1 (Rattus norvegicus, UniProt P49651), sequence (P49651 whole entry): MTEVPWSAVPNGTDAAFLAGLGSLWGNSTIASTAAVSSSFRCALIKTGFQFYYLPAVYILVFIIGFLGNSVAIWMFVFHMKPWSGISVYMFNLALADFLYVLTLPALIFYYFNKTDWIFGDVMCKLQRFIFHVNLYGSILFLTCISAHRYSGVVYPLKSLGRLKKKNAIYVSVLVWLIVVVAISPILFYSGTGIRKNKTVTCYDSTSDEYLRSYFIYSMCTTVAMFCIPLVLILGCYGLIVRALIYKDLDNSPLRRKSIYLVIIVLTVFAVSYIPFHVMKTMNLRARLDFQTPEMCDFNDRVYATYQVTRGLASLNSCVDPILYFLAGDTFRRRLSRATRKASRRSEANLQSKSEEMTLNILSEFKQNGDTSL
P2Y purinoceptor 1 (Rattus norvegicus), sequence (P49651 whole entry): as above

- EC50 [1]: Not Active
SMILES: BP(=O)(OC[C@H]1O[C@@H](n2cnc3c(N)ncnc32)[C@H](O)[C@@H]1O)OP(=O)(O)CP(=O)(O)O (some centres undefined)

- EC50 ([8]; 1321-n1): Not Active
- Stability [9]: Stable
SMILES: BP(=O)(OC[C@H]1O[C@@H](n2cnc3c(N)nc(SC)nc32)[C@H](O)[C@@H]1O)OP(=O)(O)CP(=O)(O)O (single isomer, unassigned; diastereomer A)

- Stability [12]: Stable
- half-life [13]: 19 h
SMILES: BP(=O)(OC[C@H]1O[C@@H](n2cnc3c(N)ncnc32)[C@H](O)[C@@H]1O)OP(=O)(O)CP(=O)(O)O (single isomer, unassigned; diastereomer B)

- Stability [12]: Stable
- EC50 [14]: 17200 nM
- half-life at 40000 µM [15]: 71.9 h
- half-life [13]: 14.5 h
SMILES: BP(=O)(OC[C@H]1O[C@@H](n2cnc3c(N)nc(SC)nc32)[C@H](O)[C@@H]1O)OP(=O)(O)CP(=O)(O)O (single isomer, unassigned; diastereomer B)

- EC50 [14]: 100 nM
SMILES: Nc1ncnc2c1ncn2[C@@H]1O[C@H](COP(=O)(O)OP(=O)(O)O)[C@@H](O)[C@H]1O [ADENOSINE DIPHOSPHATE]

- EC50 [17]: 640 nM
- EC50 [18]: 480 nM
SMILES: O=c1ccn([C@@H]2O[C@H](COP(=O)(O)OP(=O)(O)OP(=O)(O)O)[C@@H](O)[C@H]2O)c(=O)[nH]1 [URIDINE TRIPHOSPHATE]

Continued, molecule first:

SMILES: CSc1nc(N)c2ncn([C@@H]3O[C@H](COP(=O)(O)OP(=O)(O)O)[C@@H](O)[C@H]3O)c2n1
- pKa [2]: 6.5

SMILES: BP(=O)(OC[C@H]1O[C@@H](n2cnc3c(N)nc(SC)nc32)[C@H](O)[C@@H]1O)OP(=O)(O)OP(=O)(O)O (single isomer, unassigned; diastereomer A) [listing 1 of 2 here]
- remaining at 0.2 h [3]: 40%
- half-life [4]: 5.9 h
- half-life [5]: 1400 h
- Stability [6]: Unstable
- EC50 [7]: 28 nM

SMILES: BP(=O)(OC[C@H]1O[C@@H](n2cnc3c(N)nc(SC)nc32)[C@H](O)[C@@H]1O)OP(=O)(O)OP(=O)(O)O (single isomer, unassigned; diastereomer A) [listing 2 of 2 here]
- fold change (FC) [10]: 9
- Activity [11]: 14%

SMILES: BP(=O)(OC[C@H]1O[C@@H](n2cnc3c(N)nc(SC)nc32)[C@H](O)[C@@H]1O)OP(=O)(O)OP(=O)(O)O (single isomer, unassigned; diastereomer B)
- Activity [11]: 59%

SMILES: Nc1ncnc2c1ncn2[C@@H]1O[C@H](COP(=O)(O)OP(=O)(O)OP(=O)(O)O)[C@@H](O)[C@H]1O [ADENOSINE TRIPHOSPHATE]
- t1/2 [9]: 7.7 h
- t1/2 [16]: 3.6 h

SMILES: O=c1ccn([C@@H]2O[C@H](COP(=O)(O)OP(=O)(O)O)[C@@H](O)[C@H]2O)c(=O)[nH]1 [URIDINE_DIPHOSPHATE]
- EC50 ([8]; read-out: EC50): 200 nM
